Three compounds from ChEMBL document CHEMBL4385599, “Neutral sphingomyelinase 2 inhibitors based on the 4-(1H-imidazol-2-yl)-2,6-dialkoxyphenol scaffold” (Eur J Med Chem, 2019) can be followed below.

SMILES strings stand for the structures.

The target of data set [1] is T1, Sphingomyelin phosphodiesterase 3 (Rattus norvegicus, UniProt O35049).
T1 sequence (O35049 whole entry): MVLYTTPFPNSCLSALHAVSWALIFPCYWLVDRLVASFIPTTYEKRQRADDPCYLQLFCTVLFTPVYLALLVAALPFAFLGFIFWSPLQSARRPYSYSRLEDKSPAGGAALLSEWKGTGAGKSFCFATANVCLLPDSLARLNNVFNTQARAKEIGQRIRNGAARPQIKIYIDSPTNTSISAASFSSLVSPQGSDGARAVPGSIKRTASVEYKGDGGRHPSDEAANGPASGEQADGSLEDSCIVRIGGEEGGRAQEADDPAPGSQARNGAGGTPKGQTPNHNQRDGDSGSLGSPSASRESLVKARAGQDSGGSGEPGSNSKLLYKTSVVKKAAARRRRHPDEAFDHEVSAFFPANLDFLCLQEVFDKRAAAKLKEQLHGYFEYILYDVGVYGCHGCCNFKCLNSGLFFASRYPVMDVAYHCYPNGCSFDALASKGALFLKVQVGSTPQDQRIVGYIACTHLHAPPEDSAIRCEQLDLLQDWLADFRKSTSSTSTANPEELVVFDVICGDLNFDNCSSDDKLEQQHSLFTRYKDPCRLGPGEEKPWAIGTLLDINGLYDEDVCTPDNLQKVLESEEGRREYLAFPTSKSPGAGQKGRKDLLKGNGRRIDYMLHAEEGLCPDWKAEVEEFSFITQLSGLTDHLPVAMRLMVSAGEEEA
Description: Inhibition of rat brain neutral sphingomyelinase pre-incubated for 30 mins before p-nitrophenyl/phosphorylcholine substrate addition by spectrophotometry.

The nature of data set [2]: Ratio of drug level of test compound to drug level of DPTIP in CD-1 mouse brain at 10 mg/kg, po measured after 2 hrs by UPLC and LC-MS/MS analysis. Particulars: in vivo; call rule not given here. Format: ADME, organism-based. Put shortly: (§1)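 Male CD-1 mice (25–30 g), single oral gavage 10 mg/kg in 5% DMSO, 5% polysorbate 80, 90% saline; 3 mice per time point, sacrificed at 0.5 and 2 h. Cardiac blood into heparin, plasma by centrifugation; brains flash frozen. Acetonitrile extraction with losartan internal standard; quantified by UPLC–LC-MS/MS against calibration curves in naïve plasma/brain matrix.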

The species named for data set [3] is Homo sapiens. Kind of data set: Selectivity index, ratio of IC50 for alkaline phosphatase (unknown origin) to IC50 for Inhibition of human recombinant nSMase expressed in HEK293 cells. Format: cell-based.
The target in data set [4] is T2, Sphingomyelin phosphodiesterase 3 (Homo sapiens, UniProt Q9NY59).
T2 sequence (Q9NY59 whole entry): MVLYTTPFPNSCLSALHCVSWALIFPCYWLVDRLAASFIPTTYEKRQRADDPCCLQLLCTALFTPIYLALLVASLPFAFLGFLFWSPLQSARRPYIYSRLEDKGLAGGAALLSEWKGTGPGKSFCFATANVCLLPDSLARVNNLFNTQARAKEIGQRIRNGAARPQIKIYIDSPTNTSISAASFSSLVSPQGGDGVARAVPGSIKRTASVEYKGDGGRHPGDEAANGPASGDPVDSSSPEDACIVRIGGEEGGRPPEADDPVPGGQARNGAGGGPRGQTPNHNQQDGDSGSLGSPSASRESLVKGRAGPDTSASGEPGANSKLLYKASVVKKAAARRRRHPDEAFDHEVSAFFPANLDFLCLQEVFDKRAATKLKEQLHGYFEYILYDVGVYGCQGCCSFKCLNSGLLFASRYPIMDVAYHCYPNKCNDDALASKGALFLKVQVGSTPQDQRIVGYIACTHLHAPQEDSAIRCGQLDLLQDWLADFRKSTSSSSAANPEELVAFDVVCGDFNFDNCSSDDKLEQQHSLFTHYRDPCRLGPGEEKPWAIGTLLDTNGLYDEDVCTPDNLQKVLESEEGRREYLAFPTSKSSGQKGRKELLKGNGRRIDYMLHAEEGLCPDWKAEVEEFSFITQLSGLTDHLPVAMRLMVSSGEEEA
Kind of data set: Inhibition of human recombinant nSMase expressed in HEK293 cells using sphingomyelin as substrate by alkaline phosphatase, choline oxidase and horseradish peroxidase dependent H2O2 detection based fluorescence coupled assay. In short, it runs like this: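 Fluorescence-based coupled assay with human recombinant nSMase2, alkaline phosphatase and choline oxidase; IC50 values are mean ± SD of at least three experiments.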

Data set [5] is described as follows: Ratio of drug level in brain to plasma in CD-1 mouse at 10 mg/kg, po measured after 2 hrs by UPLC and LC-MS/MS analysis. In kind it is ADME, organism-based. Put shortly: as §1
Data set [6] is described as follows: Metabolic stability in human liver microsomes assessed as parent compound remaining in presence of UDPGA at 5 uM measured after 1 hr by LC/MS/MS method. In kind it is ADME, Microsome. In short, it runs like this: (§2)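 Glucuronidation: compound in 50 mM Tris-HCl pH 7.5 with microsomes 0.5 mg/mL, 8 mM MgCl2, 25 μg/mL alamethicin, preincubated at 37 °C; started with UDPGA 2 mM final, triplicate; 60 min; quenched with cold acetonitrile plus internal standard; parent remaining by LC/MS/MS; cofactor-free controls.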
A general note: Microsomes from liver hold many membrane-bound enzymes, among them those of drug oxidation.

Data set [7] in a line: Metabolic stability in mouse liver microsomes assessed as parent compound remaining at 5 uM in presence of NADPH regenerating system measured after 1 hr by LC/MS/MS method. Format: ADME, Microsome.
The nature of data set [8]: Metabolic stability in mouse liver microsomes assessed as parent compound remaining in presence of UDPGA at 5 uM measured after 1 hr by LC/MS/MS method. Format: ADME, Microsome. In short, it runs like this:
as §2

A short description of data set [9]: Selectivity index, ratio of IC50 for horseradish peroxidase to IC50 for Inhibition of human recombinant nSMase expressed in HEK293 cells. Format: cell-based.
Data set [10] can be described thus: Ratio of drug level of test compound to drug level of DPTIP in CD-1 mouse plasma at 10 mg/kg, po measured after 2 hrs by UPLC and LC-MS/MS analysis. Format: ADME, organism-based. The conditions noted are these: in vivo. In short, it runs like this: as §1
Data set [11] in a line: Ratio of drug level of test compound to drug level of DPTIP in CD-1 mouse plasma at 10 mg/kg, po measured after 0.5 hrs by UPLC and LC-MS/MS analysis. The conditions noted are these: in vivo. Format: ADME, organism-based. Put shortly: as §1
Data set [12] can be described thus: Drug metabolism in CD-1 mouse assessed as (2S,3S,4S,5R,6S)-6-(4-(4,5-diisopropyl-1H-imidazol-2-yl)-2,6-dimethoxyphenoxy)-3,4,5-trihydroxytetrahydro-2H-pyran-2-carboxylic acid at 10 mg/kg, po measured after 2 hrs by UPLC and LC-MS/MS analysis. In kind it is ADME, organism-based. Particulars: in vivo.
A short description of data set [13]: Metabolic stability in human liver microsomes assessed as parent compound remaining at 5 uM in presence of NADPH regenerating system measured after 1 hr by LC/MS/MS method. Format: ADME, Microsome.
The species entered for data set [14] is Homo sapiens. Description: Selectivity index, ratio of IC50 for choline oxidase (unknown origin) to IC50 for Inhibition of human recombinant nSMase expressed in HEK293 cells. In kind it is cell-based.
Data set [15] in a line: Drug level in CD-1 mouse treated with at 10 mg/kg, po 4-(4,5-Diisopropyl-1H-imidazol-2-yl)-2,6-dimethoxyphenol hydrochloride assessed as compound formation measured after 2 hrs by UPLC and LC-MS/MS analysis. In kind it is ADME, organism-based. The conditions noted are these: in vivo. In short, it runs like this: as §1

As for `O=C(/C=C\c1ccc(/C=C\C(=O)Nc2ccc(C3=NCCN3)cc2)cc1)Nc1ccc(C2=NCCN2)cc1`, the half-inhibitory concentration (IC50) (as a rule, the concentration that inhibits the measured activity by half) in [1] came to 1 µM.
Consider `COc1cc(-c2nc(C(C)C)c(C(C)C)[nH]2)cc(OC)c1O`, for which the Ratio stood at 3 in [2], 6 in data set [10] and 3 in [11]. For the same compound, the Ratio IC50 (in the data set filed under Homo sapiens [3]; in data set [9]; in the data set filed under Homo sapiens [14]) was more than 5 in each case. Further, the IC50 in data set [4] was 0.09 µM. Also, the BPR in [5] was 9%. For the same compound, the Stability in data set [6] is listed as 32%; in [7] it was 82%; in [8], 14%; in [13] it was more than 95%. The Drug metabolism result in [12] is given as “Metabolite_Detected”.
`COc1cc(-c2nc(C(C)C)c(C(C)C)[nH]2)cc(OC)c1O[C@@H]1O[C@H](C(=O)O)[C@@H](O)[C@H](O)[C@H]1O`: the Drug uptake entry in data set [15] is listed as “Active”.
